Data reported in ChEMBL document CHEMBL2380293, “Design, synthesis, and biological evaluation of novel histone deacetylase 1 inhibitors through click chemistry” (Bioorg Med Chem Lett, 2013).
The source made the active and inactive calls. The rule behind the calls is not given here.

How the values were obtained:
[1] = biological target: Histone deacetylase 1 (Homo sapiens, UniProt Q13547); assay: Inhibition of human recombinant HDAC1 incubated for 10 mins prior to substrate addition measured after 60 mins by spectrophotometric analysis
[2] = biological target: T1, Histone deacetylase 7 (Homo sapiens) (UniProt Q8WUI4); assay: Inhibition of human recombinant HDAC7 at 10 uM incubated for 10 mins prior to substrate addition measured after 60 mins by spectrophotometric analysis
T1 sequence (whole entry): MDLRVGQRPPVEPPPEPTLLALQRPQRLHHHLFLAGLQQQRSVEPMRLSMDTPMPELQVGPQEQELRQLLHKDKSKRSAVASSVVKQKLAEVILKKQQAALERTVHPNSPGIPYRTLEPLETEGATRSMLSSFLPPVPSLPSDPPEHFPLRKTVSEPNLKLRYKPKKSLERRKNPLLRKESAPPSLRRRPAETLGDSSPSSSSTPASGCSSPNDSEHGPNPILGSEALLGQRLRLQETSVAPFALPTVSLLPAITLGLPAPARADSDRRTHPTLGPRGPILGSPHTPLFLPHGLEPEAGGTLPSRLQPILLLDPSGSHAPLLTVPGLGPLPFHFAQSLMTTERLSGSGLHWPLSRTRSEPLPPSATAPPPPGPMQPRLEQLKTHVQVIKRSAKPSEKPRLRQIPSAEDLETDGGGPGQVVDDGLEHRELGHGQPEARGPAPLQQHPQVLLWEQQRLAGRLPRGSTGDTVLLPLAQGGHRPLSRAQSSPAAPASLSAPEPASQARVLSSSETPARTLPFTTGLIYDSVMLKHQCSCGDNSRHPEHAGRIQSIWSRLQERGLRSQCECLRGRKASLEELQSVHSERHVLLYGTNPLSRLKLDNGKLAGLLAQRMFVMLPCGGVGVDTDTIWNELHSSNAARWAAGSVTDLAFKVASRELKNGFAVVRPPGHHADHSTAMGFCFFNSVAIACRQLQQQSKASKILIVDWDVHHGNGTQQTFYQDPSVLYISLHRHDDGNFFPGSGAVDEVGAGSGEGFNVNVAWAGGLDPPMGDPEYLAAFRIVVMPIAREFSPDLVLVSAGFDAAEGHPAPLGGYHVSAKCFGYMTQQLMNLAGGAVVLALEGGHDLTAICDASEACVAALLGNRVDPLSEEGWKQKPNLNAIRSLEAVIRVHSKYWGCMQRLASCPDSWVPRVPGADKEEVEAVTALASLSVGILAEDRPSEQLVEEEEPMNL
Procedure, shortened: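 Enzyme IC50 values are means of three experiments, with SAHA run as the positive control. Absence of activity was judged at 10 μM.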

[3] = tested on: A549; assay: Growth inhibition of human A549 cells at 10 uM by MTT assay; assay type: functional, cell-based
Procedure, shortened: (§1)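 MTT cell growth read-out, with SAHA as the positive control. GI50 values are means of three experiments. 10 μM was the concentration tested for scoring absence of activity.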

[4] = tested on: BGC-823; assay: Growth inhibition of human BGC823 cells at 10 uM by MTT assay; assay type: functional, cell-based; procedure, shortened: as §1
[5] = tested on: DU-145; assay: Growth inhibition of human DU145 cells by MTT assay; assay type: functional
[6] = tested on: HT-1080; assay: Growth inhibition of human HT1080 cells at 10 uM by MTT assay; assay type: functional, cell-based; procedure, shortened: as §1
[7] = tested on: HeLa; assay: Growth inhibition of human HeLa cells at 10 uM by MTT assay; assay type: functional, cell-based; procedure, shortened: as §1
[8] = tested on: A-431; assay: Growth inhibition of human A431 cells by MTT assay; assay type: functional
[9] = tested on: HT-1080; assay: Growth inhibition of human HT1080 cells by MTT assay; assay type: functional; procedure, shortened: as §1
[10] = tested on: HUVEC; assay: Growth inhibition of HUVEC at 10 uM by MTT assay; assay type: functional, cell-based; conditions: Homo sapiens; procedure, shortened: as §1
[11] = tested on: A-431; assay: Growth inhibition of human A431 cells at 10 uM by MTT assay; assay type: functional, cell-based; procedure, shortened: as §1
[12] = tested on: BGC-823; assay: Growth inhibition of human BGC823 cells by MTT assay; assay type: functional
[13] = tested on: DU-145; assay: Growth inhibition of human DU145 cells at 10 uM by MTT assay; assay type: functional, cell-based; procedure, shortened: as §1
[14] = tested on: A549; assay: Growth inhibition of human A549 cells by MTT assay; assay type: functional
[15] = tested on: HUVEC; assay: Growth inhibition of HUVEC by MTT assay; assay type: functional; conditions: Homo sapiens
[16] = tested on: HeLa; assay: Growth inhibition of human HeLa cells by MTT assay; assay type: functional

Histone deacetylase 1, sequence (Q13547 whole entry): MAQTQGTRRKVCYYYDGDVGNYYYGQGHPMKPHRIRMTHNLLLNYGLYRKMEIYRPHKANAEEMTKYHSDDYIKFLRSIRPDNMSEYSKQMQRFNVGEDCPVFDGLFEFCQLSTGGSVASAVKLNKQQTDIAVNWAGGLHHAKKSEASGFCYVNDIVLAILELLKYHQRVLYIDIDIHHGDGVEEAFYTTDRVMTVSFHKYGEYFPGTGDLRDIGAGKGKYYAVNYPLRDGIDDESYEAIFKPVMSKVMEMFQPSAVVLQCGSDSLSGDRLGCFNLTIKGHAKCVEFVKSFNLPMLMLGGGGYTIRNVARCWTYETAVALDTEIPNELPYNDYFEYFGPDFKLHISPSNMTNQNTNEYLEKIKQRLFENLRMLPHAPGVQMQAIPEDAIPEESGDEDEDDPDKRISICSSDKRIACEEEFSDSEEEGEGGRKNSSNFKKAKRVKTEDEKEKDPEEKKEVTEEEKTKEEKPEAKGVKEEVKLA

Structure (SMILES): O=C(CCCCc1cn(Cc2ccccc2)nn1)NO
- IC50 [1]: 1.68 µM
- inhibition [2]: inactive

Structure (SMILES): O=C(CCCCc1cn(Cc2ccc(F)cc2)nn1)NO
- IC50 [1]: 0.645 µM
- inhibition [2]: inactive

Structure (SMILES): Cc1ccc(Cn2cc(CCCCC(=O)NO)nn2)cc1
- IC50 [1]: 0.44 µM
- inhibition [2]: inactive

Structure (SMILES): O=C(CCCCc1cn(Cc2ccccn2)nn1)NO
- IC50 [1]: 2.57 µM
- inhibition [2]: inactive

Structure (SMILES): O=C(CCCCc1cn(Cc2ccc(Br)cc2)nn1)NO
- growth inhibition (GI) [3]: inactive
- IC50 [1]: 1.6 µM
- growth inhibition (GI) [4]: inactive
- inhibition [2]: inactive
- GI50 [5]: 7.91 µM
- growth inhibition (GI) [6]: inactive
- growth inhibition (GI) [7]: inactive
- GI50 [8]: 15.4 µM

Structure (SMILES): COc1ccc(Br)c(Cn2cc(CCCCC(=O)NO)nn2)c1
- growth inhibition (GI) [3]: inactive
- IC50 [1]: 0.159 µM
- growth inhibition (GI) [4]: inactive
- inhibition [2]: inactive
- GI50 [5]: 5.62 µM
- growth inhibition (GI) [7]: inactive
- GI50 ([9]; Homo sapiens, HT-1080): 9.94 µM
- growth inhibition (GI) [10]: inactive
- growth inhibition (GI) [11]: inactive

Structure (SMILES): O=C(CCCCc1cn(Cc2ccc3ccccc3c2)nn1)NO
- GI50 [12]: 6.64 µM
- growth inhibition (GI) [3]: inactive
- IC50 [1]: 0.107 µM
- inhibition [2]: inactive
- GI50 [5]: 7.23 µM
- growth inhibition (GI) [7]: inactive
- GI50 ([9]; Homo sapiens, HT-1080): 4.61 µM
- growth inhibition (GI) [10]: inactive
- GI50 [8]: 5.68 µM

Structure (SMILES): O=C(CCCCc1cn(Cc2ccc(F)c(Cl)c2)nn1)NO
- growth inhibition (GI) [13]: inactive
- growth inhibition (GI) [3]: inactive
- IC50 [1]: 0.649 µM
- growth inhibition (GI) [4]: inactive
- inhibition [2]: inactive
- growth inhibition (GI) [7]: inactive
- GI50 ([9]; Homo sapiens, HT-1080): 10.2 µM
- growth inhibition (GI) [10]: inactive

Structure (SMILES): O=C(CCCCc1cn(Cc2ccccc2Br)nn1)NO
- growth inhibition (GI) [13]: inactive
- growth inhibition (GI) [3]: inactive
- IC50 [1]: 3.58 µM
- growth inhibition (GI) [4]: inactive
- inhibition [2]: inactive
- growth inhibition (GI) [6]: inactive
- growth inhibition (GI) [7]: inactive
- growth inhibition (GI) [11]: inactive

Structure (SMILES): O=C(CCCCc1cn(Cc2ccccc2F)nn1)NO
- IC50 [1]: 1.36 µM
- inhibition [2]: inactive

Structure (SMILES): O=C(CCCCc1cn(Cc2ccc(F)cc2F)nn1)NO
- IC50 [1]: 1.22 µM
- inhibition [2]: inactive

Structure (SMILES): O=C(CCCCc1cn(Cc2ccc(Cl)cc2)nn1)NO
- IC50 [1]: 2.21 µM
- inhibition [2]: inactive

Structure (SMILES): O=C(CCCCc1cn(Cc2cccc(-c3ccccc3)c2)nn1)NO
- GI50 [14]: 1.47 µM
- GI50 [12]: 3.05 µM
- GI50 [15]: 1.13 µM
- IC50 [1]: 0.058 µM
- inhibition [2]: inactive
- GI50 [5]: 1.19 µM
- GI50 ([9]; Homo sapiens, HT-1080): 3.14 µM
- GI50 [16]: 3.85 µM
- GI50 [8]: 4.65 µM

Structure (SMILES): O=C(CCCCCCC(=O)Nc1ccccc1)NO [VORINOSTAT]
- GI50 [9]: 4.87 µM

Structure (SMILES): O=C(CCCCc1cn(Cc2cccc(Br)c2)nn1)NO
- growth inhibition (GI) [13]: inactive
- growth inhibition (GI) [3]: inactive
- IC50 [1]: 0.396 µM
- growth inhibition (GI) [4]: inactive
- inhibition [2]: inactive
- growth inhibition (GI) [7]: inactive
- GI50 ([9]; Homo sapiens, HT-1080): 6.65 µM
- growth inhibition (GI) [10]: inactive
- growth inhibition (GI) [11]: inactive
